Series [1] in a line: folding enthalpy; higher = less favourable; fluorescence melt of hairpins on a sequencing array, two-state fit. As to conditions: sodium 0.088 M. An outline of the steps: (§1)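 Cy3 fluorescence of library hairpins on a sequenced MiSeq flow cell, with annealed Cy3 and quencher oligos, was imaged in 50 mM Na-HEPES pH 8.0, 25 mM NaCl in 2.5 °C steps up to 60 °C. Signals were normalised to pre-quench Cy3 and to control variants. Melting temperature and folding enthalpy came from bootstrapped two-state fits, inverse-variance combined over four replicates. Fitted temperatures were raised by 9.35 °C to match UV melts.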

Series [2] can be described thus: melting temperature; fluorescence melt of hairpins on a sequencing array, two-state fit, raised by 9.35 °C to match UV melts. Conditions: sodium 0.088 M. An outline of the steps:
as §1

For GATCGCGGAAACACGATC (((((.(....).))))), the folding enthalpy in series [1] is -30.7 kcal/mol. For the same sequence, the Tm in series [2] is 48.6 °C.
The matching figures for GATCGCGGAAACGTGGTC ((.(.((....)).).)): -26.7 kcal/mol and 43.6 °C.
For GATCGCGGGGGCGATC ((((((....)))))), the folding enthalpy in series [1] was -27.7 kcal/mol. Moreover, the Tm in series [2] was 69.3 °C.
The matching figures for GATCGCTAATGCGATC ((((((....)))))): -31.4 kcal/mol and 67.1 °C.
The matching figures for GATCGCTCGAGCGATC ((((((....)))))): -42.1 kcal/mol and 67.6 °C.
The matching figures for GATCGCTGCCGCGATC ((((((....)))))): -32.8 kcal/mol and 67.3 °C.
As for GATCGCTGGAGCGATC ((((((....)))))), the folding enthalpy in series [1] is -37.8 kcal/mol. For the same sequence, the Tm in series [2] was 68.5 °C.
For GATCGCTGTCGCGATC ((((((....)))))), in series [1], the folding enthalpy is -30.2 kcal/mol. Besides, the Tm in series [2] is 68.4 °C.
For GATCGCTTGCGCGATC ((((((....)))))), the folding enthalpy in series [1] is -30.3 kcal/mol. In series [2], the Tm worked out at 67.1 °C.
For the sequence GATCGGAACCCCGATC ((((((....)))))), in series [1], the folding enthalpy was -40 kcal/mol. For the same sequence, in series [2], the Tm was 54.1 °C.
The matching figures for GATCGGAAGACCGATC ((((((....)))))): -29 kcal/mol and 52.8 °C.
The matching figures for GATCGGAATTCCGATC ((((((....)))))): -51 kcal/mol and 56.6 °C.
The matching figures for GATCGGACACCGATC ((((((...)))))): -33.4 kcal/mol and 57.1 °C.
Turning to GATCGGACTGCCGATC ((((((....)))))), the folding enthalpy in series [1] is -42 kcal/mol. Further, the Tm in series [2] was 55.5 °C.
For the sequence GATCGGATTCCGATC ((((((...)))))), the folding enthalpy in series [1] is -44.6 kcal/mol. The Tm in series [2] was 54.6 °C.
The matching figures for GATCGGATTTCCGATC ((((((....)))))): -36.5 kcal/mol and 57.5 °C.
The matching figures for GATCGGCATCCGATC ((((((...)))))): -40.1 kcal/mol and 55.3 °C.
Consider GATCGGCCACCCGATC ((((((....)))))), for which, in series [1], the folding enthalpy is -39.9 kcal/mol. Besides, in series [2], the Tm came to 54.9 °C.
The matching figures for GATCGGCCCTCCGATC ((((((....)))))): -39.9 kcal/mol and 56.7 °C.
The matching figures for GATCGGCCTTCCGATC ((((((....)))))): -41.3 kcal/mol and 56.1 °C.
The matching figures for GATCGGCGCACCGATC ((((((....)))))): -37.4 kcal/mol and 59.9 °C.
As for GATCGGCGGACCGATC ((((((....)))))), in series [1], the folding enthalpy is -38.8 kcal/mol. In addition, the Tm in series [2] is 57.2 °C.
On to GATCGGCGGTCCGATC ((((((....)))))), for which the folding enthalpy in series [1] is -43.3 kcal/mol. The Tm in series [2] stood at 55.5 °C.
The matching figures for GATCGGCTACCGATC ((((((...)))))): -33.9 kcal/mol and 56 °C.
The matching figures for GATCGGCTCACCGATC ((((((....)))))): -38.8 kcal/mol and 57.4 °C.
The matching figures for GATCGGCTCCCCGATC ((((((....)))))): -42.1 kcal/mol and 55.2 °C.
On to GATCGGCTCGCCGATC ((((((....)))))), for which, in series [1], the folding enthalpy is -35.9 kcal/mol. For the same sequence, in series [2], the Tm stood at 69.3 °C.
As to GATCGGCTGACCGATC ((((((....)))))), the folding enthalpy in series [1] was -40.4 kcal/mol. In addition, the Tm in series [2] turned out to be 56.2 °C.
The matching figures for GATCGGCTGTCCGATC ((((((....)))))): -39.6 kcal/mol and 56.3 °C.
The matching figures for GATCGGCTTCCGATC ((((((...)))))): -44.9 kcal/mol and 56.1 °C.
The matching figures for GATCGGGACTCCGATC ((((((....)))))): -39.7 kcal/mol and 61 °C.
With GATCGGGAGACCGATC ((((((....)))))), the folding enthalpy in series [1] is -32.6 kcal/mol. In addition, the Tm in series [2] was 63.8 °C.
Turning to GATCGGGAGGCCGATC ((((((....)))))), the folding enthalpy in series [1] is -46.1 kcal/mol. Moreover, the Tm in series [2] worked out at 56.2 °C.
GATCGGGAGTCCGATC ((((((....)))))): the folding enthalpy in series [1] was -39.6 kcal/mol. Besides, in series [2], the Tm came out at 56.5 °C.
The matching figures for GATCGGGCGCCGATC ((((((...)))))): -46.3 kcal/mol and 55 °C.
Consider GATCGGGCGTCCGATC ((((((....)))))), for which the folding enthalpy in series [1] is -37.2 kcal/mol. Also, the Tm in series [2] came out at 58.2 °C.
With GATCGGGGAAACTCGATC (((((.(....).))))), in series [1], the folding enthalpy is -33.1 kcal/mol. In addition, the Tm in series [2] was 51.2 °C.
The matching figures for GATCGGGGACCGATC ((((((...)))))): -37.2 kcal/mol and 66.8 °C.
The matching figures for GATCGGGGATCCGATC ((((((....)))))): -40.7 kcal/mol and 62.8 °C.
The matching figures for GATCGGGGCCCGATC ((((((...)))))): -41.2 kcal/mol and 60.5 °C.
As to GATCGGGGGCCGATC ((((((...)))))), the folding enthalpy in series [1] is -40.8 kcal/mol. Also, the Tm in series [2] was found to be 54.9 °C.
The matching figures for GATCGGGGTCCGATC ((((((...)))))): -32.1 kcal/mol and 58.6 °C.
With GATCGGGTACCCGATC ((((((....)))))), in series [1], the folding enthalpy is -47.6 kcal/mol. For the same sequence, in series [2], the Tm is 64.9 °C.
The matching figures for GATCGGGTATCCGATC ((((((....)))))): -37.6 kcal/mol and 65.4 °C.
The matching figures for GATCGGGTGGCCGATC ((((((....)))))): -40.4 kcal/mol and 57 °C.
GATCGGGTGTCCGATC ((((((....)))))): in series [1], the folding enthalpy is -37.7 kcal/mol. For the same sequence, the Tm in series [2] came out at 58.3 °C.
The matching figures for GATCGGGTTTCCGATC ((((((....)))))): -39.9 kcal/mol and 60.7 °C.
As to GATCGGTACACCGATC ((((((....)))))), the folding enthalpy in series [1] is -40.4 kcal/mol. Moreover, in series [2], the Tm was 62.2 °C.
The matching figures for GATCGGTACCCCGATC ((((((....)))))): -42.5 kcal/mol and 54.4 °C.
The matching figures for GATCGGTACCCGATC ((((((...)))))): -39.3 kcal/mol and 57.2 °C.
The matching figures for GATCGGTATGCCGATC ((((((....)))))): -41.9 kcal/mol and 62.1 °C.
As to GATCGGTATTCCGATC ((((((....)))))), the folding enthalpy in series [1] was -42 kcal/mol. In addition, the Tm in series [2] came to 58.4 °C.
As to GATCGGTCAGCCGATC ((((((....)))))), the folding enthalpy in series [1] was -41.8 kcal/mol. Moreover, in series [2], the Tm worked out at 59.8 °C.
The matching figures for GATCGGTCCCCCGATC ((((((....)))))): -45 kcal/mol and 55.7 °C.
For GATCGGTCCGCCGATC ((((((....)))))), the folding enthalpy in series [1] was -42.5 kcal/mol. Also, the Tm in series [2] was 60.1 °C.
As to GATCGGTCCTCCGATC ((((((....)))))), in series [1], the folding enthalpy is -38 kcal/mol. For the same sequence, in series [2], the Tm was 59.9 °C.
The matching figures for GATCGGTCGGCCGATC ((((((....)))))): -45.8 kcal/mol and 59.4 °C.

The values are drawn from the array DNA melting data of Ke et al. (doi:10.1101/2024.01.08.574731).
